In the M2OR odorant receptor database:

How the values were obtained:
Conditions in all cases: stereoisomer not certain
[1] = target: T1, OR10A3 (Homo sapiens) (UniProt P58181)
T1 sequence (whole entry): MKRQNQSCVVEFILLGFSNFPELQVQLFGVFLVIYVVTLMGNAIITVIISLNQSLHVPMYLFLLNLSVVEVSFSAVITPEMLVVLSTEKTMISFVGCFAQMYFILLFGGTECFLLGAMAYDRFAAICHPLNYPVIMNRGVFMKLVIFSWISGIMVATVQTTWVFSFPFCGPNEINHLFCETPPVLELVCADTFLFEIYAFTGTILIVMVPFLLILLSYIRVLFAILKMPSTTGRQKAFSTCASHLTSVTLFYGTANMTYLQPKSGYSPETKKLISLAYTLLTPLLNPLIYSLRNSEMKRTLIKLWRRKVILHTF
Outline: (§1)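 Transient luciferase assays in mammalian cell lines were common, though methods varied by source. The values come from published papers and their supplementary material, with extra details from the original authors when needed. Responsive refers to a measured signal the original authors judged statistically different from baseline, and non-responsive (inactive) to the remainder.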

[2] = target: T2, OR10A4 (Homo sapiens) (UniProt Q9H209)
T2 sequence (whole entry): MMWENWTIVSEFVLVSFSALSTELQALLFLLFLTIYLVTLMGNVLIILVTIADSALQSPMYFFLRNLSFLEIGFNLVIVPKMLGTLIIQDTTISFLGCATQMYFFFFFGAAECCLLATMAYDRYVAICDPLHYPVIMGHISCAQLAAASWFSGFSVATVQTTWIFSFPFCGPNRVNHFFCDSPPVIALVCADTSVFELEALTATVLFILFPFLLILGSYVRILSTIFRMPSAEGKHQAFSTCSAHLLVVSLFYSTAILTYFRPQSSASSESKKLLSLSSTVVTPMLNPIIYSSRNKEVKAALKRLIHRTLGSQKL
Outline: as §1

[3] = target: T3, OR10A5 (Homo sapiens) (UniProt Q9H207)
T3 sequence (whole entry): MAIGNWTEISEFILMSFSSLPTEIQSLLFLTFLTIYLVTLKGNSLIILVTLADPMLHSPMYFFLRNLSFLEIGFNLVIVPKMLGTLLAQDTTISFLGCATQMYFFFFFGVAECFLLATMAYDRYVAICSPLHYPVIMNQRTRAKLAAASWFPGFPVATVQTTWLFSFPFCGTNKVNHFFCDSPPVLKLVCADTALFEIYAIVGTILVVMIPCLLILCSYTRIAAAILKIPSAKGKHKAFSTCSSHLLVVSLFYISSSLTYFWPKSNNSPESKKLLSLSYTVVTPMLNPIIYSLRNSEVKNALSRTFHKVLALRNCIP
Outline: as §1

[4] = target: T4, OR10A6 (Homo sapiens) (UniProt Q8NH74)
T4 sequence (whole entry): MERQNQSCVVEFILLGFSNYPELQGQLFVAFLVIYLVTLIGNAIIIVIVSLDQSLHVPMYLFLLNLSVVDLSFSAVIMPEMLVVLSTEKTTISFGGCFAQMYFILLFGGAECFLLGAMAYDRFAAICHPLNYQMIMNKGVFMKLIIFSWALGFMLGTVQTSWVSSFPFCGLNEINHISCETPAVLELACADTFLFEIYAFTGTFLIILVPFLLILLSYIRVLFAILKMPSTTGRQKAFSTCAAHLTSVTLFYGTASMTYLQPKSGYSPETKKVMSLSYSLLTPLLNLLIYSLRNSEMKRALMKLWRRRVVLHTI
Outline: as §1

[5] = target: T5, OR10A7 (Homo sapiens) (UniProt Q8NGE5)
T5 sequence (whole entry): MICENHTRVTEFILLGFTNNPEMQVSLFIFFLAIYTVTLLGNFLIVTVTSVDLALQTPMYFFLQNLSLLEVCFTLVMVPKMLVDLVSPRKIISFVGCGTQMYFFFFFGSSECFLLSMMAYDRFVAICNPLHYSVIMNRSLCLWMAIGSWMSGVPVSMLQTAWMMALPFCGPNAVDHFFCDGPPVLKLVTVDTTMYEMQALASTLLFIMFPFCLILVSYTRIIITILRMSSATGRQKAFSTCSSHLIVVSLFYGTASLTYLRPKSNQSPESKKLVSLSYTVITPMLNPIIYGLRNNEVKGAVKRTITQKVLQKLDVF
Outline: as §1

[6] = target: T6, OR10AD1 (Homo sapiens) (UniProt Q8NGE0)
T6 sequence (whole entry): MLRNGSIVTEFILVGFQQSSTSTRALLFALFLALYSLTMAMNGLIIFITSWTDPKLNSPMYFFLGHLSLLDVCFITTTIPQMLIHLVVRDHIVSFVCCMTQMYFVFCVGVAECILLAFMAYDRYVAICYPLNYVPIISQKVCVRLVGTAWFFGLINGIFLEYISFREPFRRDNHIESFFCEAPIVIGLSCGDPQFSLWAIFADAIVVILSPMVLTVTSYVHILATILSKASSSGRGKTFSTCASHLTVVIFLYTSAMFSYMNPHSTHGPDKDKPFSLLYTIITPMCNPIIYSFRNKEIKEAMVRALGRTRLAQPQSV
Outline: as §1

[7] = target: T7, OR10AG1 (Homo sapiens) (UniProt Q8NH19)
T7 sequence (whole entry): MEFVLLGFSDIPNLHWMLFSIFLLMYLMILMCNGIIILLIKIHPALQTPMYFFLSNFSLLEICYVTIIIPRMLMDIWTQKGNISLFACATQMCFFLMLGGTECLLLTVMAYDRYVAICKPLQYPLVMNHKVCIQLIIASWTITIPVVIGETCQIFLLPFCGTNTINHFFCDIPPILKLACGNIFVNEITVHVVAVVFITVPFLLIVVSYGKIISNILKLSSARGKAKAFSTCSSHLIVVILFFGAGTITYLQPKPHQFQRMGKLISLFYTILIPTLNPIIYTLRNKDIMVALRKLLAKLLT
Outline: as §1

[8] = target: T8, OR10C1 (Homo sapiens) (UniProt Q96KK4)
T8 sequence (whole entry): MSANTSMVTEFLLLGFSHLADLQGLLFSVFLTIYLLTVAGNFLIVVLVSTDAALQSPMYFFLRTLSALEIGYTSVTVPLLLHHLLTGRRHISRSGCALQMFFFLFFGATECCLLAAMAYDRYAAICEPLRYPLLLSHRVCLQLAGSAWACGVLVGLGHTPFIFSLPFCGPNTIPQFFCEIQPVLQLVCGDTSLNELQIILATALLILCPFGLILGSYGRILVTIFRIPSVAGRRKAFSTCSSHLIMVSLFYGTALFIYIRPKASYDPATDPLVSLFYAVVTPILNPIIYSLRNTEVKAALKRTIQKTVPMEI
Outline: as §1

[9] = target: T9, OR10D3 (Homo sapiens) (UniProt Q8NH80)
T9 sequence (whole entry): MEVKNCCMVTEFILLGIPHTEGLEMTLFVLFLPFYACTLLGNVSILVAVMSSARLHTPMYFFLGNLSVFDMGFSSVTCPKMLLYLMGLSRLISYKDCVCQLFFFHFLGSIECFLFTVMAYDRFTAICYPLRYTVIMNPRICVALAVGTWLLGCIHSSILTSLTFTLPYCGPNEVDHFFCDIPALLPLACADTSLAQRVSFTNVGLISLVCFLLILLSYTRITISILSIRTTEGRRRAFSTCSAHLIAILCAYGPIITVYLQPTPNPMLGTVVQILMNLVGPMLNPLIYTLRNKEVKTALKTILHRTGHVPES
Outline: as §1

[10] = target: T10, OR10G2 (Homo sapiens) (UniProt Q8NGC3)
T10 sequence (whole entry): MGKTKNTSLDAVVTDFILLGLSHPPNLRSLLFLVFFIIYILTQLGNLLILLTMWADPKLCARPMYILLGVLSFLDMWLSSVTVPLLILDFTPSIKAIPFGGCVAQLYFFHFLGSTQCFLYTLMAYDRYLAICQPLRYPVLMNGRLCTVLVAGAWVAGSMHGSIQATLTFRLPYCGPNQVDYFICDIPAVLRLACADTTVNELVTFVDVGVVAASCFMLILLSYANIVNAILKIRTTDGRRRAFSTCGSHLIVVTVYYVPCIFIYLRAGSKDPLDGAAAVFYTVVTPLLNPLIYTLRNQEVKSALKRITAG
Outline: as §1

[11] = target: T11, OR10G3 (Homo sapiens) (UniProt Q8NGC4)
T11 sequence (whole entry): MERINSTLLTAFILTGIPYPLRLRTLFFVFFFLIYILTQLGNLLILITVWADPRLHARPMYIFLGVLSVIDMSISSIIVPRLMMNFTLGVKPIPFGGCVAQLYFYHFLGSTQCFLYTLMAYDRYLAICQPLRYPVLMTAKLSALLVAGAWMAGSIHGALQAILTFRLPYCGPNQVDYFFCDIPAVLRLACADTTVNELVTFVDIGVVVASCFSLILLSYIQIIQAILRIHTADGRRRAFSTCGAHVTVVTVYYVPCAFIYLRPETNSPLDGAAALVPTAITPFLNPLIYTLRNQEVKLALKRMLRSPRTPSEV
Outline: as §1

[12] = target: T12, OR10G4 (Homo sapiens) (UniProt Q8NGN3)
T12 sequence (whole entry): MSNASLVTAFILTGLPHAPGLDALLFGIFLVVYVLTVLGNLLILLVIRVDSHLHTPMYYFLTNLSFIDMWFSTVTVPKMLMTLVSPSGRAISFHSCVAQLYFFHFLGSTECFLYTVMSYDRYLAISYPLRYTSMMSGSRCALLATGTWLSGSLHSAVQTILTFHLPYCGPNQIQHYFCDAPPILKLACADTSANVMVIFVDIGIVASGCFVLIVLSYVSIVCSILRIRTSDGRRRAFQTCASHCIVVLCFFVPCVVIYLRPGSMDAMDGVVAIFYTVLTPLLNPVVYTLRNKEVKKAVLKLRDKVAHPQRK
Outline: as §1

[13] = target: T13, OR10G6 (Homo sapiens) (UniProt Q8NH81)
T13 sequence (whole entry): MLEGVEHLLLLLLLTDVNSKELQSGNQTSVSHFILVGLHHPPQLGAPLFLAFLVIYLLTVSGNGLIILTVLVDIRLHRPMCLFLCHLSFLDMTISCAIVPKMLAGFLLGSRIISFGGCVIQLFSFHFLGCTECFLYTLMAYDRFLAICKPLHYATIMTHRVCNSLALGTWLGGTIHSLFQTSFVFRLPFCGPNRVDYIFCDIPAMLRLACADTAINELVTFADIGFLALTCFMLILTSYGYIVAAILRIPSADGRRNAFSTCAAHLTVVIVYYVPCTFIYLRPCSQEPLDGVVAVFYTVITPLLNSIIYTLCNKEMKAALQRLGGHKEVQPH
Outline: as §1

[14] = target: T14, OR10G7 (Homo sapiens) (UniProt Q8NGN6)
T14 sequence (whole entry): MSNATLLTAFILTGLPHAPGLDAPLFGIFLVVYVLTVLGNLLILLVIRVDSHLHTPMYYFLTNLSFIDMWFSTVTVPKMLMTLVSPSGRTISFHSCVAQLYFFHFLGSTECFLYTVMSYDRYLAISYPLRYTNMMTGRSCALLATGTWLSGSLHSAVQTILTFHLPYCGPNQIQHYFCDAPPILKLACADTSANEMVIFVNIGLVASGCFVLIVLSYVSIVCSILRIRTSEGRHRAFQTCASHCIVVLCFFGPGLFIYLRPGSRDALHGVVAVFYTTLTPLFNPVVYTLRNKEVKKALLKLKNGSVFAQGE
Outline: as §1

[15] = target: T15, OR10G8 (Homo sapiens) (UniProt Q8NGN5)
T15 sequence (whole entry): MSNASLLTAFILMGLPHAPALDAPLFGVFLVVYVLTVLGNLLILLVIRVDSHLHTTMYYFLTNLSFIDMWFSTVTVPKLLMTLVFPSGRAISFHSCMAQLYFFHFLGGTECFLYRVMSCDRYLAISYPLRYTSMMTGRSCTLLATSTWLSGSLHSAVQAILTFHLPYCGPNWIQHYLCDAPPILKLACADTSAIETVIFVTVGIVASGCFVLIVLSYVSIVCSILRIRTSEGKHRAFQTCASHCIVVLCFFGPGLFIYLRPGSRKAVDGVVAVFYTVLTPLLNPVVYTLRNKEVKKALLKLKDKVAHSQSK
Outline: as §1

[16] = target: T16, OR10G9 (Homo sapiens) (UniProt Q8NGN4)
T16 sequence (whole entry): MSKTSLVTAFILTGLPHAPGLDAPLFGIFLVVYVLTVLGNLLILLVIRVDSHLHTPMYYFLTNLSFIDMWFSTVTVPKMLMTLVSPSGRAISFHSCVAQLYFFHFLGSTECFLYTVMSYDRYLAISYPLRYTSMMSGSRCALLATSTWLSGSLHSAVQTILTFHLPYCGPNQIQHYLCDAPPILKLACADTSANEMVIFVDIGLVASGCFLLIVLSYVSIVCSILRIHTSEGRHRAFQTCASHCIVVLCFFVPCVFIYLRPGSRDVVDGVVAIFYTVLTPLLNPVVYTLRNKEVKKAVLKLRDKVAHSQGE
Outline: as §1

[17] = target: T17, OR10H1 (Homo sapiens) (UniProt Q9Y4A9)
T17 sequence (whole entry): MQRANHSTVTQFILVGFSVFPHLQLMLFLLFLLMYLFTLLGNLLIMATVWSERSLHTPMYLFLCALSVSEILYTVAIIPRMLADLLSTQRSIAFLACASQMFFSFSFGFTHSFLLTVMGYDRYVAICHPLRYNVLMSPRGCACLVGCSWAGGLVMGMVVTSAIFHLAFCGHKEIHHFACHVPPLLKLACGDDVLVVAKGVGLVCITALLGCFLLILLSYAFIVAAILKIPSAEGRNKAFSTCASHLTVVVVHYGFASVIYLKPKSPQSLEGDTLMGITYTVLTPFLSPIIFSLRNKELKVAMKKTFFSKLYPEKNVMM
Outline: as §1

[18] = target: T18, OR10H2 (Homo sapiens) (UniProt O60403)
T18 sequence (whole entry): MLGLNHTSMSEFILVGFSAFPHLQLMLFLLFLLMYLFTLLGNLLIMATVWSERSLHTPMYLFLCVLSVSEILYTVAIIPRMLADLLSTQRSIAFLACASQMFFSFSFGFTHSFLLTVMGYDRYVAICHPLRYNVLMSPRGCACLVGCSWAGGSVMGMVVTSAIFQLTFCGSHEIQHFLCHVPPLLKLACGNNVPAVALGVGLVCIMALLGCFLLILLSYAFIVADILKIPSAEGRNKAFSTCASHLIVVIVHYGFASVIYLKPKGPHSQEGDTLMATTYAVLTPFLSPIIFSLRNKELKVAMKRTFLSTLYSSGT
Outline: as §1

[19] = target: T19, OR10H3 (Homo sapiens) (UniProt O60404)
T19 sequence (whole entry): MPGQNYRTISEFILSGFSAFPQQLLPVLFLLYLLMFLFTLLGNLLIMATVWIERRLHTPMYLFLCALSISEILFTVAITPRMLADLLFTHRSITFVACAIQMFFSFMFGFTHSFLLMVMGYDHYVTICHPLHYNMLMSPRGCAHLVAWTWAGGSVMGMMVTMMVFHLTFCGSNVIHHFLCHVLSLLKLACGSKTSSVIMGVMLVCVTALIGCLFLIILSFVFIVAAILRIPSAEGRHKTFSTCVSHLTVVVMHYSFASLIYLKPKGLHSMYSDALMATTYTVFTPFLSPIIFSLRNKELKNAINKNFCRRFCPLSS
Outline: as §1

Measured: odorant receptor agonist call;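 note: active if original authors judged signal statistically different from baseline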

CCC1OC(C)=C(O)C1=O (centres undefined)
inactive: all assays above
